Results as given in paper PMC7993274 (Clinical and Translational Science, 2020).
“Also recorded” adds a separate entry of the source.

Assays:
[1] = Plasma PK, single ascending dose; assay type: in vivo, human; details: for t1/2: arithmetic mean (SD); for AUCinf (dn) / Cmax (dn): dose normalized; for AUCinf (dn) / Cmax (dn) / AUCinf / Cmax: geometric mean (CV %); for Tmax: median (range)
In short: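 Healthy volunteers were randomized 3:1 to test compound or placebo, given as a single oral dose of 3–1,600 mg (tablets; suspension for 3 mg) after an overnight fast of ≥8 h. Plasma was sampled predose and at 0.5–72 h. Assay LLOQ was 1 ng/mL. Parameters came from noncompartmental analysis, were dose-normalized to 1 mg, and were reported as geometric mean (CV), with Tmax excepted.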

OATP1B3 = details: cited from earlier work
MATE2 = details: cited from earlier work
Impact of food on PK = assay type: in vivo, human; set-up: Cmax adjusted geometric mean (90% CI) for fed vs. fasted / AUC24 adjusted geometric mean for fed vs. fasted (90% CI): unit not given beside the values; details: for increase in AUC24 with a meal / increase in Cmax with a meal: fed vs fasted
[2] = background statement, no reference given; cited from earlier work
OATP1B1 = details: cited from earlier work
[3] = background statement, no reference given; cited from earlier work; remark: listed apart in the source
[4] = Urinary PK, MAD period day 10; assay type: in vivo, human; details: day 10, across all doses
In short: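 During the MAD period, urine was collected on day −1 (0–24 h) and day 10 (0–12 h and 12–24 h), with LLOQ 1 ng/mL. Renal clearance and unchanged drug recovered in urine were summarized descriptively as geometric mean (CV), by dose group and for the Japanese 400 mg q.d. cohort.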

[5] = rats, preclinical studies; cited from earlier work
MRP1 = details: cited from earlier work
OCT2 = details: cited from earlier work
[6] = Clinical laboratory parameters, vital signs, ECG and overall safety; assay type: in vivo, human
In short: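 Double-blind, placebo-controlled study in healthy men and nonchildbearing women aged 18–55 y. The SAD period gave one fasted oral dose; the MAD period gave fed dosing q.d. for 10 days, plus a separate b.i.d. cohort. TEAEs, serious AEs and discontinuation AEs were monitored ≥28 days after the last dose. Vital signs, physical exam, 12-lead ECG, hematology, clinical chemistry and urinalysis were also recorded. Data summarized descriptively.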

[7] = system: sodium/Na+ taurocholate co‐transporting polypeptide; details: cited from earlier work
[8] = pH 6.5; background statement, no reference given; cited from earlier work
MRP3 = details: cited from earlier work
MATE1 = details: cited from earlier work
CYP3A4 = assay: 6‐beta‐hydroxycortisol/cortisol ratio; assay type: in vivo, human; details: participants receiving PF‐06826647
[9] = SAD 1,600 mg single dose fasted

In the case of `Cn1cc(-c2cn3nccc3c(-c3cnn([C@]4(CC#N)C[C@@H](C#N)C4)c3)n2)cn1` [PF‐06826647], the t1/2 ([1]; SAD 3 mg single dose fasted) is reported as 3.6 (1.3) hour, the “AUCinf (dn)” value ([1]; SAD 3 mg single dose fasted) is reported as 15.9 (59) ng.hour/mL/mg and the “Cmax (dn)” value ([1]; SAD 3 mg single dose fasted) is reported as 2.6 (38) ng/mL/mg. The AUCinf ([1]; SAD 3 mg single dose fasted) was 47.6 (59) ng.hour/mL, the Cmax ([1]; SAD 3 mg single dose fasted) was 7.8 (38) ng/mL and the Tmax ([1]; SAD 3 mg single dose fasted) was 2.0 (1.0–2.0) hour. The t1/2 ([1]; SAD 10 mg single dose fasted) was 6.0 (1.9) hour, the “AUCinf (dn)” value ([1]; SAD 10 mg single dose fasted) was 36.9 (67) ng.hour/mL/mg and the “Cmax (dn)” value ([1]; SAD 10 mg single dose fasted) was 4.7 (35) ng/mL/mg. The AUCinf ([1]; SAD 10 mg single dose fasted) was 369.3 (67) ng.hour/mL, the Cmax ([1]; SAD 10 mg single dose fasted) was 47.1 (35) ng/mL and the Tmax ([1]; SAD 10 mg single dose fasted) was 2.0 (1.0–4.0) hour. For the same molecule, the t1/2 ([1]; SAD 30 mg single dose fasted) was 19.7 (9.5) hour, the “AUCinf (dn)” value ([1]; SAD 30 mg single dose fasted) was 28.3 (41) ng.hour/mL/mg and the “Cmax (dn)” value ([1]; SAD 30 mg single dose fasted) was 2.6 (34) ng/mL/mg. The AUCinf ([1]; SAD 30 mg single dose fasted) was 848.4 (40) ng.hour/mL, the Cmax ([1]; SAD 30 mg single dose fasted) was 77.9 (34) ng/mL and the Tmax ([1]; SAD 30 mg single dose fasted) was 2.0 (1.0–4.0) hour. For the same molecule, the t1/2 ([1]; SAD 100 mg single dose fasted) was 38.8 (36.0) hour, the “AUCinf (dn)” value ([1]; SAD 100 mg single dose fasted) was 15.8 (42) ng.hour/mL/mg and the “Cmax (dn)” value ([1]; SAD 100 mg single dose fasted) was 1.7 (55) ng/mL/mg. For the same molecule, the AUCinf ([1]; SAD 100 mg single dose fasted) was 1,582.0 (42) ng.hour/mL, the Cmax ([1]; SAD 100 mg single dose fasted) was 166.8 (55) ng/mL and the Tmax ([1]; SAD 100 mg single dose fasted) was 2.0 (2.0–6.0) hour. For the same molecule, the t1/2 ([1]; SAD 400 mg single dose fasted) was 16.3 (9.3) hour, the “AUCinf (dn)” value ([1]; SAD 400 mg single dose fasted) was 7.6 (65) ng.hour/mL/mg and the “Cmax (dn)” value ([1]; SAD 400 mg single dose fasted) was 1.0 (62) ng/mL/mg. For the same molecule, the AUCinf ([1]; SAD 400 mg single dose fasted) was 3,056.0 (65) ng.hour/mL, the Cmax ([1]; SAD 400 mg single dose fasted) was 404.8 (62) ng/mL and the Tmax ([1]; SAD 400 mg single dose fasted) was 2.0 (0.5–4.0) hour. For the same molecule, the t1/2 [1, 9] was 22.2 (24.6) hour, the “AUCinf (dn)” value [1, 9] was 7.4 (25) ng.hour/mL/mg and the “Cmax (dn)” value [1, 9] was 0.8 (25) ng/mL/mg. The AUCinf [1, 9] was 11,790.0 (25) ng.hour/mL, the Cmax [1, 9] was 1,218.0 (25) ng/mL and the Tmax [1, 9] was 2.0 (0.5–4.0) hour. The “dose proportionality of AUCinf and Cmax” value ([1]; SAD doses of 3–10 mg) was “greater than dose‐proportional”, the “dose proportionality of AUCinf and Cmax” value ([1]; SAD doses of 10–400 mg) was “less than dose‐proportional” and the “dose proportionality of AUCinf and Cmax” value ([1]; SAD doses of 400–1,600 mg) was “dose‐proportional”. For the same molecule, the “median Tmax” value ([1]; fasted state, SAD, overall) was 2 h, the “inhibition of transporter protein OATP1B3” value (OATP1B3) was “minimal inhibition” and the “inhibition of transporter protein MATE2” value (MATE2) was “MATE2 inhibition; also recorded: inhibitor of the MATE2 renal transporter”. The “AUC24 adjusted geometric mean for fed vs. fasted (90% CI)” value (Impact of food on PK; 30 mg) was 122.0 (78.7–189.2), the “Cmax adjusted geometric mean (90% CI) for fed vs. fasted” value (“Cmax adjusted geometric mean (90% CI)” below) (Impact of food on PK; 30 mg) was 107.2 (74.2–154.8) and the “increase in AUC24 with a meal” value (Impact of food on PK; 30 mg) was 22%. The “increase in Cmax with a meal” value (Impact of food on PK; 30 mg) was 7%, the “AUC24 adjusted geometric mean for fed vs. fasted (90% CI)” value (Impact of food on PK; 100 mg) was 155.7 (99.1–244.6) and the “Cmax adjusted geometric mean (90% CI)” value (Impact of food on PK; 100 mg) was 160.2 (109.7–234.0). The “increase in AUC24 with a meal” value (Impact of food on PK; 100 mg) was 56%, the “increase in Cmax with a meal” value (Impact of food on PK; 100 mg) was 60% and the “AUC24 adjusted geometric mean for fed vs. fasted (90% CI)” value (Impact of food on PK; 400 mg) was 175.6 (113.3–272.3). For the same molecule, the “Cmax adjusted geometric mean (90% CI)” value (Impact of food on PK; 400 mg) was 144.8 (100.2–209.1), the “increase in AUC24 with a meal” value (Impact of food on PK; 400 mg) was 76% and the “increase in Cmax with a meal” value (Impact of food on PK; 400 mg) was 45%. The “median Tmax with food” value (Impact of food on PK; fed, day 1 MAD, doses of 30–400 mg) was 3.0 to 4.0 h, the cellular permeability [2] was ~ 17 × 10^‐6 cm/s and the “inhibition of transporter protein OATP1B1” value (OATP1B1) was “minimal inhibition”. The pKa [3] was under 1.7, the “dose recovered unchanged in urine” value [4] was under 1.5% and the “drug clearance via renal and biliary excretion” value [5] was “limited drug clearance via renal and biliary excretion”. For the same molecule, the “inhibition of transporter protein MRP1” value (MRP1) was “minimal inhibition”, the “inhibition of transporter protein OCT2” value (OCT2) was “minimal inhibition” and the “increase in median platelet count from baseline” value ([6]; SAD 1,600 mg (placebo: 6% decrease)) was 28%. The “changes in lipid parameters (LDL, HDL, total cholesterol)” value ([6]; SAD and MAD treatment groups) was “small, and similar to those observed in the placebo group”, the “intensity of TEAEs” value ([6]; all TEAEs) was “mild in intensity” and the lymphocyte counts ([6]; assessment period) was “No clinically meaningful changes”. The neutrophil counts ([6]; assessment period) was “No clinically meaningful changes”, the “events of acne or aphthous ulcers” value ([6]; either treatment period) was “No events of acne or aphthous ulcers were reported” and the “serum cystatin C, serum creatinine‐based and cystatin C‐based eGFR” value ([6]; human, in vivo) was “No clinically meaningful changes”. The “vital signs, ECG parameters, physical examination” value ([6]; human, in vivo) was “No clinically significant findings”, the platelet counts ([6]; participants receiving PF‐06826647) was “remained within the normal range” and the tolerability ([6]; single ≤ 1,600 mg, multiple ≤ 1,200 mg q.d., 200 mg b.i.d., 10‐day dosing) was “well‐tolerated”. For the same molecule, the “serum creatinine increase from baseline” value ([6]; some participants, isolated timepoints) was “up to 0.3 mg/dL”, the “participants with gastrointestinal AEs” value ([6]; whole study, three participants) was 4% and the “inhibition of sodium/Na+ taurocholate co‐transporting polypeptide” value [7] was “minimal inhibition”. For the same molecule, the solubility [8] was ~ 0.3 μg/mL, the “inhibition of transporter protein MRP3” value (MRP3) was “minimal inhibition” and the “inhibition of transporter protein MATE1” value (MATE1) was “minimal inhibition”. The “6‐beta‐hydroxycortisol/cortisol ratio” value (CYP3A4) was “no clinically meaningful alteration”.
